Reference: ChEMBL document CHEMBL1137651 (Antimicrob Agents Chemother, 2007)
≈ marks a conversion by molar mass, not a printed value. Calls of active or inactive are those of the source. No cut-off for these calls is given here.

What was measured:
Homo sapiens [1] = test: fCmax in Mycobacterium tuberculosis H37Rv ATCC 2517-infected patient serum at 2100 mg, po administered twice a week; format: ADME, organism-based; details: in vivo
[2] = AUC (0 to 168 hrs) in Mycobacterium tuberculosis H37Rv ATCC 2517-infected hollow fiber system based in vitro pharmacokinetic-pharmacodynamic tuberculosis model; format: ADME; parameters: time < 168 hr
Summary of the method: (§1)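 Samples were cleaned up by solid-phase extraction and quantified by LC-MS (C18 column, 25 mM ammonium acetate/acetonitrile 58:42).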

Homo sapiens [3] = test: fCmax in Mycobacterium tuberculosis H37Rv ATCC 2517-infected patient serum at 600 mg/day, po; format: ADME, organism-based
[4] = AUC (0 to 168 hrs) in Mycobacterium tuberculosis H37Rv ATCC 2517-infected patient serum at 600 mg/day, po; format: ADME, organism-based, Plasma; parameters: time < 168 hr, dose 600 mg/day, route oral; details: human
[5] = system: Mycobacterium tuberculosis; test: Antimycobacterial activity against drug-sensitive Mycobacterium tuberculosis H37Rv ATCC 2517-infected hollow fiber system based in vitro pharmacokinetic-pharmacodynamic tuberculosis model assessed as rate constant for maximal bacterial growth; format: functional
[6] = system: Mycobacterium tuberculosis; test: Post antibiotic effect against Mycobacterium tuberculosis H37Rv ATCC 2517 infected hollow fiber system based in vitro pharmacokinetic-pharmacodynamic tuberculosis model at 7 mg/L administered for 2 hrs; format: functional
Homo sapiens [7] = test: fCmax in Mycobacterium tuberculosis H37Rv ATCC 2517-infected patient serum at 4200 mg, po administered once a week; format: ADME, organism-based; details: in vivo
[8] = system: Mycobacterium tuberculosis; test: Post antibiotic effect against Mycobacterium tuberculosis H37Rv ATCC 2517 infected hollow fiber system based in vitro pharmacokinetic-pharmacodynamic tuberculosis model at 2 mg/L administered for 7 hrs; format: functional
Summary of the method: (§2)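 Broth cultures grown 4 days were exposed at 10^6 CFU/ml to the stated concentration and duration. They were then washed twice by centrifugation (2,000 x g, 10 min) and resuspended in fresh broth, shaken at 37°C in 5% CO2, and sampled every other day for agar counts. PAE equals the time for exposed cultures to grow 1 log10 CFU/ml minus that for controls. The study was performed twice.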

[9] = system: Mycobacterium tuberculosis; test: Antimycobacterial activity against drug-sensitive Mycobacterium tuberculosis H37Rv ATCC 2517-infected hollow fiber system based in vitro pharmacokinetic-pharmacodynamic tuberculosis model assessed as concentration needed to achieve 50% maximal killing rate; format: functional
[10] = system: Mycobacterium tuberculosis; test: Post antibiotic effect against Mycobacterium tuberculosis H37Rv ATCC 2517 infected hollow fiber system based in vitro pharmacokinetic-pharmacodynamic tuberculosis model at 14 mg/L administered for 0.5 hrs; format: functional; summary of the method: as §2
[11] = AUC in Mycobacterium tuberculosis H37Rv ATCC 2517-infected hollow fiber system based in vitro pharmacokinetic-pharmacodynamic tuberculosis model at 14 mg/L for 0.5 hrs; format: ADME
Homo sapiens [12] = test: fAUC (0 to 168 hrs) in Mycobacterium tuberculosis H37Rv ATCC 2517-infected patient serum at 4200 mg, po administered once a week; format: ADME, organism-based; details: in vivo
[13] = system: Mycobacterium tuberculosis; test: Antimycobacterial activity against drug-sensitive Mycobacterium tuberculosis H37Rv ATCC 2517-infected hollow fiber system based in vitro pharmacokinetic-pharmacodynamic tuberculosis model assessed as sigmoidicity constant for microbial killing; format: functional
[14] = system: Mycobacterium tuberculosis; test: microbe, parasite or virus in culture
[15] = system: Mycobacterium tuberculosis; test: Antimycobacterial activity against Mycobacterium tuberculosis H37Rv ATCC 2517 infected in hollow fiber system based in vitro pharmacokinetic-pharmacodynamic tuberculosis model assessed as microbial killing administered at simulated dose of 2100 mg, po twice weekly; format: functional, organism-based
Summary of the method: (§3)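 Hollow-fiber model at 37°C with 5% CO2. […] Schedules were daily for 7 days, twice weekly (day 0 and 3.5) or once weekly, plus an untreated control. Peripheral samples were taken daily for 7 days, saline-washed twice and plated on 7H10 agar; kill is relative to baseline.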

[16] = system: Mycobacterium tuberculosis; test: Antimycobacterial activity against drug-sensitive Mycobacterium tuberculosis H37Rv ATCC 2517-infected hollow fiber system based in vitro pharmacokinetic-pharmacodynamic tuberculosis model assessed as concentration needed to achieve 50% effect on maximal growth rate; format: functional
[17] = AUC in Mycobacterium tuberculosis H37Rv ATCC 2517-infected hollow fiber system based in vitro pharmacokinetic-pharmacodynamic tuberculosis model at 2 mg/L for 7 hrs; format: ADME
Homo sapiens [18] = test: fAUC (0 to infinity) in Mycobacterium tuberculosis H37Rv ATCC 2517-infected patient serum at 600 mg/day, po; format: ADME, organism-based
[19] = system: Mycobacterium tuberculosis; test: Antimycobacterial activity against Mycobacterium tuberculosis H37Rv ATCC 2517 infected in hollow fiber system based in vitro pharmacokinetic-pharmacodynamic tuberculosis model assessed as microbial killing administered at simulated dose of 600 mg/day for 7 days; format: functional; summary of the method: as §3
Homo sapiens [20] = test: fAUC (0 to 168 hrs) in Mycobacterium tuberculosis H37Rv ATCC 2517-infected patient serum at 2100 mg, po administered twice a week; format: ADME, organism-based; details: in vivo
[21] = AUC in Mycobacterium tuberculosis H37Rv ATCC 2517-infected hollow fiber system based in vitro pharmacokinetic-pharmacodynamic tuberculosis model at 7 mg/L for 2 hrs; format: ADME
[22] = system: Mycobacterium tuberculosis; test: Antimycobacterial activity against drug-sensitive Mycobacterium tuberculosis H37Rv ATCC 2517-infected hollow fiber system based in vitro pharmacokinetic-pharmacodynamic tuberculosis model assessed as sigmoidicity constant for drug effect on microbial growth; format: functional
[23] = AUC (0 to 168 hrs) in Mycobacterium tuberculosis H37Rv ATCC 2517-infected hollow fiber system based in vitro pharmacokinetic-pharmacodynamic tuberculosis model administered at dose simulating 4200 mg once weekly schedule; format: ADME; parameters: time < 168 hr, dose 4200 mg; summary of the method: as §1
[24] = Clearance in Mycobacterium tuberculosis H37Rv ATCC 2517-infected hollow fiber system based in vitro pharmacokinetic-pharmacodynamic tuberculosis model; format: ADME, organism-based
[25] = AUC in Mycobacterium tuberculosis H37Rv ATCC 2517-infected hollow fiber system based in vitro pharmacokinetic-pharmacodynamic tuberculosis model at 7 mg/L for 1 hr; format: ADME
[26] = system: Mycobacterium tuberculosis; test: Post antibiotic effect against Mycobacterium tuberculosis H37Rv ATCC 2517 infected hollow fiber system based in vitro pharmacokinetic-pharmacodynamic tuberculosis model at 7 mg/L administered for 1 hr; format: functional; summary of the method: as §2
[27] = system: Mycobacterium tuberculosis; test: Drug uptake in Mycobacterium tuberculosis H37Rv ATCC 2517-infected hollow fiber system based in vitro pharmacokinetic-pharmacodynamic tuberculosis model; format: ADME, organism-based
Summary of the method: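 Log-phase culture was adjusted to 10^6 CFU/ml in 7H9 broth held at 37°C or 0°C, then given 0, 2, 7 or 14 mg/liter drug. Samples taken at 0, 5, 15, 30 and 60 min were spun through silicone oil, and drug in the pellet was measured by LC-MS. Values at 0°C (cell-wall binding) were subtracted from those at 37°C. Cell volume was estimated from protein by BCA. Run in triplicate.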

[28] = system: Mycobacterium tuberculosis; test: Antimycobacterial activity against drug-sensitive Mycobacterium tuberculosis H37Rv ATCC 2517-infected hollow fiber system based in vitro pharmacokinetic-pharmacodynamic tuberculosis model assessed as rate constant for maximal bacterial kill; format: functional
[29] = system: Mycobacterium tuberculosis; test: Antimycobacterial activity against Mycobacterium tuberculosis H37Rv ATCC 2517 infected in hollow fiber system based in vitro pharmacokinetic-pharmacodynamic tuberculosis model assessed as microbial killing administered at simulated dose of 4200 mg, po once weekly; format: functional, organism-based; summary of the method: as §3

For `CO[C@H]1/C=C/O[C@@]2(C)Oc3c(C)c(O)c4c(O)c(c(/C=N/N5CCN(C)CC5)c(O)c4c3C2=O)NC(=O)/C(C)=C\C=C\[C@H](C)[C@H](O)[C@@H](C)[C@@H](O)[C@@H](C)[C@H](OC(C)=O)[C@@H]1C` [RIFAMPIN], the fCmax (Homo sapiens [1]) was 7 mg/L, the AUC(0-t) at 168 h [2] was 122000 ng·h/mL and the fCmax (Homo sapiens [3]) was 2 mg/L. It also gave an AUC at 168 h [4] of 112000 ng·h/mL, a Kgmax [5] of 9.756 ×10⁻³ log10CFU/ml/hr and a PAE [6] of 12.9 days. The fCmax (Homo sapiens [7]) was 14 mg/L, the PAE [8] was 5.2 days and the C50k [9] was 7.652 mg/L. The PAE [10] was 19.3 days, the AUC at 0.5 h, 14 mg/L [11] was 7000 ng·h/mL and the fAUC (Homo sapiens [12]) was 112000 ng·h/mL. The Hk [13] was 1.388, the MIC90 [14] was 0.125 µg/mL (≈ 0.152 µM) and the Activity [15] was “Active”. The C50g [16] was 1932 mg/L, the AUC at 7 h, 2 mg/L [17] was 14000 ng·h/mL and the fAUC (Homo sapiens [18]) was 16000 ng·h/mL. It also gave a CFU [19] of 1.95 mL⁻¹, a fAUC (Homo sapiens [20]) of 112000 ng·h/mL and an AUC at 2 h, 7 mg/L [21] of 14000 ng·h/mL. For the same molecule, the Hg [22] was 0.361, the AUC(0-t) at 168 h [23] was 14000 ng·h/mL and the CL [24] was 99 L/h. The AUC at 1 h, 7 mg/L [25] was 7000 ng·h/mL, the PAE [26] was 12 days and the Drug uptake [27] was “Dose-dependent effect”. For the same molecule, the Kkmax [28] was 15.829 ×10⁻³ log10CFU/ml/hr and the Activity [29] was “Active”.
